CHRM4 PAM: positive allosteric modulators of human muscarinic M4 receptor; P08173; CHO-K1 hM4/Gqi5, Fluo-8 calcium fluorescence, ACh EC20; 0% = ACh EC20, 100% = maximal ACh; activation, % at 3 µM; 360,000 compounds, 0.4% hits;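 active = activation above its plate's cutoff, the mean activation of sample wells plus 3 SD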
M4 ag: agonists of human muscarinic M4 receptor (CHRM4); P08173; CHO-K1 hM4/Gqi5, Fluo-8 calcium fluorescence; vehicle 0%, full acetylcholine response 100%; activation, % at 3 µM; 360,000 compounds, 0.14% hits; AID 624127;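 active = activation above the run mean over all test wells plus 3 SD, cut at about 32% in these data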;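 note: peak over basal fluorescence ratio per well then scaled between controls; 0% = DMSO wells and 100% = acetylcholine at EC100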
CHRM5 PAM: positive allosteric modulators of human muscarinic M5 receptor; P08912; CHO-K1 hM5, Fluo-8 calcium, ACh EC20 PAM; 0% = ACh EC20, 100% = ACh EC100; activation, % at 3 µM; 360,000 compounds, 0.3% hits;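 active = activation above the run cutoff, the mean activation of all test compounds plus 3 SD, cut at about 18% in these data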
Target sequence (P08912 whole entry, looked up): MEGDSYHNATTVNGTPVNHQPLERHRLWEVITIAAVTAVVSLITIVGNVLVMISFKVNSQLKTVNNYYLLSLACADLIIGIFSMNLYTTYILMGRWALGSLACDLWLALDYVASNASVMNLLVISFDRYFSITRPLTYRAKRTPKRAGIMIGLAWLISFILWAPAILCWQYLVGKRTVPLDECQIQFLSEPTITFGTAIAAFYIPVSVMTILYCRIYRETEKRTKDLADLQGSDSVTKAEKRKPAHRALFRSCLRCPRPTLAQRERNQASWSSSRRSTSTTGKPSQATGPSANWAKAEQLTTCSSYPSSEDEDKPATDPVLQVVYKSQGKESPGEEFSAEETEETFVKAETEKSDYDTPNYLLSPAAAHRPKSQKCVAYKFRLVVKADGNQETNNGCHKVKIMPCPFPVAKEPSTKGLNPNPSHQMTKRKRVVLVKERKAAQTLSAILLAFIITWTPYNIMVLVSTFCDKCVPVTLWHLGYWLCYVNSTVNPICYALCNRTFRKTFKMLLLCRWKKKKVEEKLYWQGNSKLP
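Assay system: CHO-K1 hM5 cells. Also added: acetylcholine at EC20 concentration, added after compound. Dosing: 3 µM, single dose. Times: compound preincubation 140 s before EC20 acetylcholine addition. Signal: Fluo-8 calcium fluorescence. Measure: % activation relative to EC20 and EC100 ACh responses. Repeats: singlicate, one well per test compound.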
CHRM5 antagonist: CHRM5 antagonism in calcium assay | P08912 | 360,000 compounds, 0.59% hits | AID 624040 | inhibition, % at 3 µM | CHO-hM5 cells, Fluo-8 calcium fluorescence, ACh EC80;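 active = inhibition above a per-plate cutoff, the mean of that plate's test compounds plus 3 SD, cut at about 27% in these data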;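 note: 0% = acetylcholine EC80 with DMSO and 100% = DMSO without agonist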
CHRM4 antagonist: blocks acetylcholine activation of human M4 receptor. inhibition, % at 3 µM. 360,000 compounds, 0.73% hits. P08173. CHO-hM4 cells, ACh EC80, Fluo-8 calcium fluorescence;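 active = inhibition above its plate's cutoff, the mean inhibition of sample wells plus 3 SD, cut at about 27% in these data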;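 note: 0% = acetylcholine EC80 with DMSO and 100% = DMSO without agonist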
M5 ag: agonists of human muscarinic M5 receptor (CHRM5). AID 624037. CHO-K1 hM5 cells, Fluo-8 calcium fluorescence; 0% DMSO wells, 100% maximal acetylcholine response. activation, % at 3 µM. 360,000 compounds, 0.19% hits;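 active = activation above the run's mean over test compounds plus 3 SD, cut at about 23% in these data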;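 note: signal is peak over basal fluorescence ratio across the kinetic read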
* hit, by the source's call. An excerpt weighted towards active compounds, which were near 1.9% of everything screened.

SMILES	CHRM4 PAM	M4 ag	CHRM5 PAM	CHRM5 antagonist	CHRM4 antagonist	M5 ag
CCN(CC)CCCOC(=O)C(OC)(c1ccccc1)c1ccccc1	-20	1	-23	56*	53*	-7
CN1CCC(OC(=O)Cc2ccccc2)CC1	-14	0	-19	20	8	-10
CCn1ccnc1CN1CCCC(C(=O)c2cccc(C(F)(F)F)c2)C1 (stereo unspecified)	-20	3	-11	1	47*	-9
O=S(=O)(NC1CN2CCC1CC2)c1ccc(Cl)cc1 (stereo unspecified)	0	1	-3	17	1	-7
O=c1[nH]c(=O)n(Cc2ccc(F)cc2)c(O)c1C=NCC1CCCO1 (stereo unspecified)	6	1	38*	-18	-10	0
O=C(Nc1ccc(Cl)c(Cl)c1)c1ccco1	-3	2	13	-2	-2	0
COc1cc(/C=C/[N+](=O)[O-])ccc1O	3	2	11	-8	16	10
O=[N+]([O-])/C=C/c1c(Cl)cccc1Cl	-9	16	-24	29*	18	-3
OC(c1ccccc1)(c1ccc(Cl)cc1)C1CN2CCC1CC2 (stereo unspecified)	-55	9	-32	60*	44*	-18
Cc1[nH]c2ccc(OC(F)(F)F)cc2c1CCNCc1ccc(Cl)cc1	1	15	2	9	10	3
COc1ccc2ccccc2c1CNCCc1ccccc1	-4	5	18*	-4	5	-4
COc1ccc(NC2Oc3cc4c(cc3C(c3cc(OC)c(OC)c(OC)c3)C2C)OCO4)cc1 (stereo unspecified)	13	1	19*	-11	-15	3
Cc1cccc(N2CCC3(CC2)C(=O)NC(=O)NC3=O)c1	-2	1	-1	0	-1	4
COc1ccccc1CCNC1C2CC3CC(C2)CC1C3 (stereo unspecified)	-14	1	-7	8	32*	-8
O=c1[nH]c2ccccc2n1C1CCN(C(CCc2ccccc2)c2nnnn2-c2ccc3c(c2)OCCO3)CC1 (stereo unspecified)	-12	23	-20	17	4	1
CC1CC(OC(=O)c2ccccc2)CC(C)N1C (stereo unspecified)	-17	0	-17	16	30*	-7
C(=NC12CN3CN(CN(C3)C1)C2)c1cccnc1	19*	1	14	-3	3	0
Cc1ccc(/C=C2/Sc3ccc(C(=O)N4CCC5(CC4)OCCO5)cc3NC2=O)cc1	-6	22	-10	8	-3	1
O=C(NC1CN2CCC1CC2)c1cccc(Cl)c1 (stereo unspecified)	-3	0	2	3	0	-9
CC1CN1P1(=O)OCC(C)([N+](=O)[O-])CO1 (stereo unspecified)	0	-1	-1	9	-2	-1
COC(=O)C1=C(c2ccc(OC)c(OC)c2)C[C@@H]2CC[C@H]1N2C(=O)N1CCc2cc(OC)c(OC)cc2C1	-4	0	3	2	0	3
CCOc1ccccc1CN1CCCC(C(=O)c2cc(F)ccc2F)C1 (stereo unspecified)	-13	0	-1	9	8	-5
CCCCn1nnnc1C(CCc1ccccc1)N1CCC(n2c(=O)[nH]c3ccccc32)CC1 (stereo unspecified)	-5	22	-12	3	3	6
C[N+]12CCC(CC1)C(C(O)(c1ccccc1)c1cccs1)C2 (stereo unspecified)	-33	1	-16	94*	94*	-7
OC(c1cccc(Cl)c1)(c1cccc(Cl)c1)C1CN2CCC1CC2 (stereo unspecified)	-23	22	-22	99*	94*	-5
